Screening data as filed in PubChem BioAssay.
OX1R antag-1: human HCRTR1 antagonism. O43613. CHO/OX1R cells, Fluo-8 calcium fluorescence, orexin A. inhibition, % at 5 µM. 330,000 tested, 0.43% active. AID 434989;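 active = inhibition above its plate's threshold, mean inhibition of all tested compounds on the plate plus 3 SD, cut at about 37% in these data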
GPR7 antagonist: human neuropeptides B/W receptor 1 antagonism | AID 1861 | inhibition, % at 4.4 µM | P48145 | GPR7-expressing cells, fluorescence antagonist assay | 290,000 tested, 1.1% active; in the data active = inhibition above about 16%, passing the limit was not always enough;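 note: cells stimulated with the agonist NPW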
Target sequence (P48145 whole entry, looked up): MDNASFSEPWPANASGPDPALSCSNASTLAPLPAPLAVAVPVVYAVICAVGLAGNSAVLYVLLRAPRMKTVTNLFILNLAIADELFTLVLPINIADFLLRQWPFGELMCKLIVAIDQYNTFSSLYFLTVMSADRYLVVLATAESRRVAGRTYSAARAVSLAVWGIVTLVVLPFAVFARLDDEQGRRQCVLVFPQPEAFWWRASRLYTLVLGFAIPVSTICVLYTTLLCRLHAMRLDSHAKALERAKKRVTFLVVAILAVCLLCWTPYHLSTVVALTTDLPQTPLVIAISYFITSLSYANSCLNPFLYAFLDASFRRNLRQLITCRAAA
TAAR1 antag: human TAAR1 antagonism; Q96RJ0; CHO RD-HGA16 TAAR1, Fluo-8 calcium fluorescence, antagonist; inhibition, % at 3 µM; 360,000 tested, 1.5% active; AID 624466;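 active = inhibition above a per-plate cutoff, the mean inhibition of test compounds on that plate plus 3 SD, cut at about 49% in these data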
Target sequence (Q96RJ0 whole entry, looked up): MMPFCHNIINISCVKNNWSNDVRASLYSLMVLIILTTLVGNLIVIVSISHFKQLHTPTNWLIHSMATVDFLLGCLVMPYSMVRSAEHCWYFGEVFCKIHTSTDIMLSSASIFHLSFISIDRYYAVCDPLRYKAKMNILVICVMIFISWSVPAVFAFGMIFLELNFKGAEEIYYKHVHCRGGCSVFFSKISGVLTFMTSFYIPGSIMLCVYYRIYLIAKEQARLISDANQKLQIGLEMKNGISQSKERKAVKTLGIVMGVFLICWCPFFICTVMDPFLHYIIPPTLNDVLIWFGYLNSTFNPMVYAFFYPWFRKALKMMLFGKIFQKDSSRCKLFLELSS
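System: RD-HGA16 CHO cells with stable hTAAR1 and Gα16 | Probe or stimulus: EC80 β-phenethylamine stimulus | Dosing: 3 µM, single point | Times: Dye loading 75 min at 37 °C, then 30 min room temperature | Measured by: Fluo-8 calcium-sensitive fluorescence | Read-out basis: % inhibition of agonist calcium response | Replicates: n of 1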
OX1R antag-2: antagonists of human orexin 1 receptor (OX1R). inhibition, % at 6.6 µM. 330,000 tested, 1.8% active. OX1R-expressing cells, FRET antagonist read-out. O43613; in the data active = inhibition mostly above about 38%, no sharp cut-off; inactive = mostly below about 40%
CHO parental Ca: counter-screen for OX1R antagonists: effect in parental CHO cells; parental CHO-K1, ATP-induced calcium, Fluo-8 fluorescence; inhibition, % at 5.6 µM; 330,000 tested, 0.63% active; AID 463079;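 active = inhibition above that plate's mean sample inhibition plus 3 SD, cut at about 26% in these data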
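material = parental CHO cells | also added = ATP as calcium-mobilizing challenge | dosing = single point at 5.6 µM | detection = intracellular calcium via Fluo-8 no-wash fluorescent dye | read-out = % inhibition | benchmarks = low control ATP plus DMSO, high control DMSO only | repeats = one well per compound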
TAAR1 ag: human TAAR1 agonism. Q96RJ0. CHO RD-HGA16 TAAR1, Fluo-8 calcium fluorescence; vehicle wells 0%, saturating PEA agonist 100%. activation, % at 3 µM. 360,000 tested, 0.99% active;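 active = activation above the mean activation of all test compounds in the run plus 3 SD, cut at about 38% in these data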
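Repeats: no replicates (n 1) | Material: CHO-derived RD-HGA16 cells with stable Gα16 and human TAAR1 | Technique: Kinetic Fluo-8 calcium fluorescence | Schedule: 17-24 h seeding, 75 min 37 °C dye, 30 min RT | Evaluation: % activation from peak over basal fluorescence ratio, DMSO-to-PEA scaled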
nonsel antag count: counter-screen for TAAR1 antagonists: nonselective antagonists; shares compounds with TAAR1 antag; counterscreen cell line, calcium fluorescence, antagonist mode; inhibition, % at 3 µM; 2,400 tested, 77% active; in the data active = inhibition above about 22%;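 note: CHO-Ga16 host cells stimulated with ATP at an EC80 level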
TAAR1 ant conf: human TAAR1 antagonism, confirmed; shares compounds with TAAR1 antag; TAAR1-expressing cells, fluorescence antagonist read-out; inhibition, % at 3 µM; 2,400 tested, 40% active; in the data active = inhibition above about 49%;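 note: CHO-Ga16 host cells challenged with agonist PEA near its EC80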
Ga16 ag counter: counter-screen for TAAR1 antagonists: nonselective Ga16 agonists; shares compounds with TAAR1 antag; Ga16-expressing cells, calcium fluorescence, agonist counterscreen; activation, % at 3 µM; 2,400 tested, 18% active; AID 651953; in the data active = activation above about 12%
TAAR1 ag count: counter-screen for human TAAR1 antagonists: TAAR1 agonists; shares compounds with TAAR1 antag; hTAAR1 cell line, fluorescence activation, agonist mode; activation, % at 3 µM; 2,400 tested, 2% active; AID 651955; in the data active = activation above about 37%;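 note: CHO cells stably expressing TAAR1 with calcium dye readout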
Each line names hits and unclear results; the compound was inactive in the other large screens (follow-up assays come after a bar, where shown). Shown are actives, neighbours in structure and some others; about 4.6% of the full set was active somewhere.

O=C(CCn1nc(-c2ccccc2)ccc1=O)N1CCN(c2ccccc2)CC1	none
NS(=O)(=O)c1cccc(NC(=O)c2cc(-c3cccs3)nc3ccccc23)c1	TAAR1 antag 67.2 | nonsel antag count 37.5 | TAAR1 ant conf 49.5 | Ga16 ag counter inactive | TAAR1 ag count inactive
CCCCn1nc(C(=O)N(C)C2CCCCC2)c2ccccc2c1=O	none (no result: GPR7 antagonist)
COc1ccccc1NC(=O)Nc1nc(CC(=O)Nc2ccc(F)cc2)cs1	TAAR1 antag 51.9 (no result: GPR7 antagonist) | nonsel antag count 21.8 | TAAR1 ant conf inactive | Ga16 ag counter inactive | TAAR1 ag count inactive
CC1(C(=O)NS(=O)(=O)c2ccc(F)cc2F)CCN1C(=O)Cc1ccc(-c2ccccc2)cc1 (stereo not given)	none (no result: OX1R antag-1, GPR7 antagonist, OX1R antag-2, CHO parental Ca)
CCCN(CC(=O)Nc1cc(Cl)cc(Cl)c1)CC(=O)Nc1ccc(F)c(F)c1F	none
COc1ccc(C(=O)Nc2cccc([N+](=O)[O-])c2)cc1Br	none
CCCOc1ccccc1OCC(=O)Nc1ccc(S(=O)(=O)N2CCCCC2)cc1	none (no result: GPR7 antagonist)
CCN(CC)C(=O)c1[nH]cnc1C(=O)NCC(=O)OCc1ccccc1	TAAR1 antag 70.8 | nonsel antag count 25.2 | TAAR1 ant conf 52.4 | Ga16 ag counter inactive | TAAR1 ag count inactive
Cc1ccc(OCCn2cnc3cc([N+](=O)[O-])ccc3c2=O)cc1	TAAR1 antag 78.2 | nonsel antag count 31.2 | TAAR1 ant conf 51.4 | Ga16 ag counter inactive | TAAR1 ag count inactive
Cc1cc(/C=C2\SC(=O)NC2=O)c(C)n1-c1ccc(N(C)C)cc1	none
COc1ccc2c(c1)c(=O)oc1cc(OC(C(=O)O)c3ccccc3)ccc12 (stereo not given)	TAAR1 antag 103.9 | nonsel antag count inactive | TAAR1 ant conf inactive | Ga16 ag counter inactive | TAAR1 ag count inactive
COc1ccccc1NC(=O)Nc1nc(CC(=O)Nc2cc(F)ccc2F)cs1	TAAR1 antag 59.7 (no result: GPR7 antagonist) | nonsel antag count 33.8 | TAAR1 ant conf 56.4 | Ga16 ag counter inactive | TAAR1 ag count inactive
Cc1ccc(-c2nc(N/N=C/c3ccncc3)c3ccccc3n2)cc1	TAAR1 antag 56.6 | nonsel antag count 27.2 | TAAR1 ant conf inactive | Ga16 ag counter inactive | TAAR1 ag count inactive
CN(CC(=O)Nc1ccc(F)c(Cl)c1)S(=O)(=O)c1cccc2nsnc12	none
C[C@H](CO)N1C[C@H](C)[C@@H](CN(C)C(=O)Nc2ccc(C(F)(F)F)cc2)Oc2c(NC(=O)CCC(F)(F)F)cccc2C1=O	none (no result: GPR7 antagonist)
COc1cccc(C(=O)NCc2ccc3c(c2)OCO3)c1OC	none (no result: OX1R antag-1, OX1R antag-2, CHO parental Ca)
O=C(Nc1nc(-c2nc3ccccc3s2)cs1)C1COc2ccccc2O1 (stereo not given)	TAAR1 antag 60 | nonsel antag count 26 | TAAR1 ant conf inactive | Ga16 ag counter inactive | TAAR1 ag count inactive
CN(CCOc1ccc(Cl)cc1)C(=O)c1cc(-c2ccco2)nc2ccccc12	TAAR1 antag 74.0 (no result: GPR7 antagonist) | nonsel antag count 39.6 | TAAR1 ant conf 58.9 | Ga16 ag counter inactive | TAAR1 ag count inactive
CC1C(=O)N(Cc2cn(CC3CCCCC3)nn2)CCS(=O)(=O)N1Cc1ccc(-c2cccc(CO)c2)cc1 (stereo not given)	none (no result: OX1R antag-1, GPR7 antagonist, OX1R antag-2, CHO parental Ca)
COc1ccc(C2=NOC(Cn3nc(C(=O)NCc4ccco4)cc3-c3ccccc3)C2)cc1 (stereo not given)	TAAR1 antag 66.2 (no result: GPR7 antagonist) | nonsel antag count 33.9 | TAAR1 ant conf 56.3 | Ga16 ag counter inactive | TAAR1 ag count inactive
CC(OC(=O)[C@@H]1CCCN1C(=O)c1cccs1)C(=O)Nc1cccc([N+](=O)[O-])c1 (stereo not given in full)	TAAR1 antag 65.7 (no result: GPR7 antagonist) | nonsel antag count 41.7 | TAAR1 ant conf inactive | Ga16 ag counter 13.3 | TAAR1 ag count inactive
COc1ccc(-c2cc(C(=O)NCc3ccco3)c3ccccc3n2)cc1	TAAR1 antag 48.8 | nonsel antag count inactive | TAAR1 ant conf inactive | Ga16 ag counter inactive | TAAR1 ag count inactive
O=C(O)c1cccc(NS(=O)(=O)c2ccc(C3CCCCC3)cc2)c1	none (no result: TAAR1 antag, TAAR1 ag)
COc1ccccc1NC(=O)Nc1ccc(NC(=O)c2ccccc2O)cc1	TAAR1 antag 61.0 | nonsel antag count 39.0 | TAAR1 ant conf inactive | Ga16 ag counter inactive | TAAR1 ag count inactive
COc1ccc(/C=N/NC(=O)c2cc3cc(OC)c(OC)cc3[nH]2)cc1	none
COc1cc(C(=O)Nc2nc(-c3cccs3)cs2)cc(OC)c1OC	TAAR1 antag 83, OX1R antag-2 49 | nonsel antag count 45 | TAAR1 ant conf 62 | Ga16 ag counter 16 | TAAR1 ag count inactive
CCOC(=O)Cc1csc(NC(=O)c2ccc(N3CCOCC3)cc2[N+](=O)[O-])n1	TAAR1 antag 55 (no result: GPR7 antagonist) | nonsel antag count 38 | TAAR1 ant conf 53 | Ga16 ag counter inactive | TAAR1 ag count inactive
CCOc1ccc(/C=C2\SC(=S)N(NS(=O)(=O)c3ccc(C)cc3)C2=O)cc1OC	TAAR1 antag 74.9 | nonsel antag count 28.9 | TAAR1 ant conf 50.7 | Ga16 ag counter inactive | TAAR1 ag count inactive
Cc1ccc(C(=O)Nc2ccc3cn[nH]c3c2)cc1S(=O)(=O)N1CCOCC1	TAAR1 antag 62 | nonsel antag count 31 | TAAR1 ant conf inactive | Ga16 ag counter inactive | TAAR1 ag count inactive
NC(=O)c1cc2ccccc2o/c1=N/NC(=O)c1cccc(Cl)c1	none
COc1ccc(C2=NOC(Cn3nc(C(=O)NCc4cccs4)cc3-c3ccccc3)C2)cc1 (stereo not given)	TAAR1 antag 77.2 (no result: GPR7 antagonist) | nonsel antag count 39.8 | TAAR1 ant conf 50.5 | Ga16 ag counter inactive | TAAR1 ag count inactive
CCc1ccc2nc(N(CCN(C)C)C(=O)c3ccc4ccccc4c3)sc2c1	none (no result: TAAR1 antag, TAAR1 ag)
CCCCN1C(=O)C(CC(=O)NCCCCc2ccccc2)CC(C(=O)N(C(C)C)C(C)C)=C1C (stereo not given)	none (no result: OX1R antag-1, GPR7 antagonist, OX1R antag-2, CHO parental Ca)
O=C(CSc1nnc2ccc(-c3cccnc3)nn12)Nc1ccc(F)cc1	none (no result: GPR7 antagonist)
CC(=O)Nc1ccc(S(=O)(=O)NCc2nc(-c3ccccc3Cl)no2)cc1	none
CC(=O)c1cccc(N=c2scc(-c3ccc(S(=O)(=O)N4CCOCC4)cc3)n2CCO)c1	none
COc1ccc(/C=C2\SC(=S)N(NS(=O)(=O)c3ccc(C)cc3)C2=O)c(OC)c1	TAAR1 antag 68.5, OX1R antag-2 60.0 | nonsel antag count inactive | TAAR1 ant conf inactive | Ga16 ag counter inactive | TAAR1 ag count inactive
OC1(c2ccccc2)CNCCc2ccccc21 (stereo not given)	none
CC(=O)N1N=C(c2ccc(C)c([N+](=O)[O-])c2)OC1(C)C	none
